ChEMBL document CHEMBL4765491, “Discovery of Potent and Selective Methylenephosphonic Acid CD73 Inhibitors” (J Med Chem, 2021)

Columns and labels:
[1] = biological target: T1, 5'-nucleotidase (Homo sapiens, UniProt P21589); assay: Inhibition of CD73 in human SK-OV-3 cells incubated for 60 mins before addition of AMP and further incubated for 60 mins by colorimetric assay; format: cell-based
[2] = biological target: T1, 5'-nucleotidase; assay: Inhibition of human CD73 expressed in CHO cells incubated for 60 mins before addition of AMP and further incubated for 60 mins by colorimetric assay; format: cell-based
Method in brief: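 Thawed stable CD73-CHO cells in HEPES pH 7.4 saline buffer with 0.1% glucose, 1500 cells/well. Preincubated 60 min at 37 °C with 16-point 1:3 compound dilutions (final 100–0 or 0.1–0 μM; 10 or 2% DMSO). 25 μM AMP then added, 60 min at 37 °C/5% CO2. Supernatant phosphate measured with PiColorLock Gold. Activity normalized to DMSO and no-cell wells. IC50 from a four-parameter fit.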

[3] = biological target: T2, 5'-nucleotidase (Mus musculus, UniProt Q61503); assay: Inhibition of mouse CD73 expressed in CHO cells incubated for 60 mins before addition of AMP and further incubated for 60 mins by colorimetric assay; format: cell-based
T2 sequence (Q61503 whole entry): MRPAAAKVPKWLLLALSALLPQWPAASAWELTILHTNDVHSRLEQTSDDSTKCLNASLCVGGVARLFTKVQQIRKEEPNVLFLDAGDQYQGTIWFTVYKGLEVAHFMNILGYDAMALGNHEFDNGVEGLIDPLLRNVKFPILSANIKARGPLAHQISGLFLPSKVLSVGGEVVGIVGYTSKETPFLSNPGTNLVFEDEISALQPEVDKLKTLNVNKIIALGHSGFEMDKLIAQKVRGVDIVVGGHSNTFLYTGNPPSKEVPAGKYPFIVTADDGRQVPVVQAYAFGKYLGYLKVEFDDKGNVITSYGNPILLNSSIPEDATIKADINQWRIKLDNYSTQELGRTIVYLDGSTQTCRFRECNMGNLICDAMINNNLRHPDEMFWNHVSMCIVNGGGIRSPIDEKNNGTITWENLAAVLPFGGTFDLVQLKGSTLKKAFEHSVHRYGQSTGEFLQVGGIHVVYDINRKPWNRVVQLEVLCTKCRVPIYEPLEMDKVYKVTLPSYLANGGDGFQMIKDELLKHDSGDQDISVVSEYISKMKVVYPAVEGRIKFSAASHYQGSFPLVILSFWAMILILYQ

[4] = biological target: Adenosine receptor A2a (Homo sapiens, UniProt P29274); assay: Inhibition of A2AR (unknown origin) expressed in CHO cells assessed as reduction in NECA-stimulated cellular cAMP levels incubated for 90 mins by FRET assay; format: functional, cell-based
Method in brief: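 Tetracycline-induced CHO cells stably expressing ADORA2A, 2000 cells/well, preincubated with 20-point 1:2 compound dilutions (final 10–0 μM). Stimulated with 30 nM NECA, 30 min at 37 °C. Quenched with ULight-anti-cAMP in lysis buffer, then Eu-cAMP tracer added, 60 min at 37 °C. Inhibition read as change in cellular cAMP.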

[5] = biological target: T3, Ectonucleoside triphosphate diphosphohydrolase 3 (Homo sapiens, UniProt O75355); assay: Inhibition of human NTPDase-3 expressed in CHO-K1 cells in presence of DNA/LTX mixture; format: cell-based
T3 sequence (O75355 whole entry): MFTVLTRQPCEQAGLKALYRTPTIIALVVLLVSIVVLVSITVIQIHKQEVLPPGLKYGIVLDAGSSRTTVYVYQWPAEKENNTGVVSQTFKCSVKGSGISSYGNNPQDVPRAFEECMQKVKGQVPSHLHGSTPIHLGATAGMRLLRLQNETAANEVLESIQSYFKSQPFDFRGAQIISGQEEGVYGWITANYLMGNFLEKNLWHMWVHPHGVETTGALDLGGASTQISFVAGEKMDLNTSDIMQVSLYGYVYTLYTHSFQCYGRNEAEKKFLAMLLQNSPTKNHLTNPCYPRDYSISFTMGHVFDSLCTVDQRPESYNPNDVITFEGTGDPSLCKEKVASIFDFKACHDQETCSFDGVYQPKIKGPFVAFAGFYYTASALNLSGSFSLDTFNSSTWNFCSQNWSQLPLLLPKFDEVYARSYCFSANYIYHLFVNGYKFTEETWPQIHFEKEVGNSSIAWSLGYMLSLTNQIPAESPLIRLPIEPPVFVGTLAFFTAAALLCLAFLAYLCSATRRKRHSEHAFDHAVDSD
Method in brief: (§1)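 CHO-K1 cells transfected overnight (Lipofectamine LTX) with NTPDase2, 3 or 8 plasmid, then harvested into HEPES pH 7.4 buffer. 10,000 cells/well, 2% DMSO, 16-point 1:3 compound dilutions (final 10–0 μM), 1 h preincubation at 37 °C. ATP added at 25 (NTPDase2), 15 (NTPDase3) or 30 μM (NTPDase8), 50 min at 37 °C. Phosphate read with PiColorLock Gold at 620 nm.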

[6] = biological target: T4, Ectonucleoside triphosphate diphosphohydrolase 8 (Homo sapiens, UniProt Q5MY95); assay: Inhibition of human NTPDase-8 expressed in CHO-K1 cells in presence of DNA/LTX mixture; format: cell-based; method in brief: as §1
T4 sequence (Q5MY95 whole entry): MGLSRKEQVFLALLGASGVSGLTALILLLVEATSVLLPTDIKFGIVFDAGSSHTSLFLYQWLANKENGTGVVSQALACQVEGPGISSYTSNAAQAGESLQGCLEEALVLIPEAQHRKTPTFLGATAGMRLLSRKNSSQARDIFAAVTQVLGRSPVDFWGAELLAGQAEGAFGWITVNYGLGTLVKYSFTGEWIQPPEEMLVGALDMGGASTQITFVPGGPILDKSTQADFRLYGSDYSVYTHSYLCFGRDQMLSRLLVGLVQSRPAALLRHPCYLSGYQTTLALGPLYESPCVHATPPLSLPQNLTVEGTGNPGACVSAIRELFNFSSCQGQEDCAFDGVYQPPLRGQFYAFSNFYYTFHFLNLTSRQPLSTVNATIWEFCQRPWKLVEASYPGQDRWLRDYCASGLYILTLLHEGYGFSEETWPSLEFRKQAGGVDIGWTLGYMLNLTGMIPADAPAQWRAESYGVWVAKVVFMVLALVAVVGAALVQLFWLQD

[7] = Stability in mouse hepatocytes; format: ADME, cell-based, Hepatocyte
[8] = Clearance in Sprague-Dawley rat at 0.25 to 0.5 mg/kg, iv measured up to 24 hrs by LC-MS/MS analysis; format: ADME, organism-based; settings: in vivo, dose 0.25-0.5 mg/kg
Method in brief: (§2)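 Male SD rats (0.27–0.30 kg), acclimated. Single IV bolus via femoral vein at 0.25 or 0.5 mg/kg in 31.6% DMA/36.8% ethanol/31.6% PEG. Jugular blood at predose, 5, 15, 30 min, 1, 2, 4, 6, 8, 24 h, collected into K2-EDTA; plasma spun at 4 °C, stored −80 °C until analysis.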

[9] = Half life in Sprague-Dawley rat at 0.25 to 0.5 mg/kg, iv measured up to 24 hrs by LC-MS/MS analysis; format: ADME, organism-based; settings: in vivo, dose 0.25-0.5 mg/kg; method in brief: as §2

T1 sequence (P21589 whole entry): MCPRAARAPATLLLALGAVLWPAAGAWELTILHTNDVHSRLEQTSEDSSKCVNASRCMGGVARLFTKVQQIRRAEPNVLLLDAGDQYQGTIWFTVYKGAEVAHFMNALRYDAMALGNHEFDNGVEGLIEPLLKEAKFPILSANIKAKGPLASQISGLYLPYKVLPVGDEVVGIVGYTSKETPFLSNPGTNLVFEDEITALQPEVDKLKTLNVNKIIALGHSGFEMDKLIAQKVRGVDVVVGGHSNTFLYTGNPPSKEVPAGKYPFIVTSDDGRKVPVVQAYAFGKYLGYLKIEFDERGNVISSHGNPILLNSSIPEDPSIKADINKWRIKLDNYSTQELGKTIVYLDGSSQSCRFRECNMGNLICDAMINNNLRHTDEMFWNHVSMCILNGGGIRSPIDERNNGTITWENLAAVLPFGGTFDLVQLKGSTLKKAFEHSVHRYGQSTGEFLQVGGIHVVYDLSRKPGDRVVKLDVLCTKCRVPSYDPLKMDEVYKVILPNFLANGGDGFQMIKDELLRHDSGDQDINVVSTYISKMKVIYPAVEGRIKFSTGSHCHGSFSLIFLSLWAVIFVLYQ
Chain of Adenosine receptor A2a (P29274 whole entry): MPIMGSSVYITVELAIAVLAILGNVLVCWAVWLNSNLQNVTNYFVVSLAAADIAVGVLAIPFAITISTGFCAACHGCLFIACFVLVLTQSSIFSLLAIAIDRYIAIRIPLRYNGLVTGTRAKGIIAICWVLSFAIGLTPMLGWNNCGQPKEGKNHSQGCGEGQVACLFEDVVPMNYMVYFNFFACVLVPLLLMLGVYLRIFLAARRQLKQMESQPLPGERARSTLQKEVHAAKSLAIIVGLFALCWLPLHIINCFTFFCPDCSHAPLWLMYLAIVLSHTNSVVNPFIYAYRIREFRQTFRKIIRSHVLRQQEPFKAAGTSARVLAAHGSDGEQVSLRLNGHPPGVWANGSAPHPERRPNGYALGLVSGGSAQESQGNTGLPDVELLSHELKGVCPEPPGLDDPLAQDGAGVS

IC50 [1]: 0.55 nM
IC50 [2]: 2.6 nM
IC50 [3]: 13 nM
IC50 [4]: > 10000 nM
IC50 [5]: > 10000 nM
IC50 [6]: > 10000 nM
Stabilty [7]: Stable
clearance [8]: 2.17 mL/min/kg
half-life [9]: 1.2 h
SMILES: O=P(O)(O)COC[C@H]1O[C@@H](n2ncc3c(NC4CCCC4)nc(Cl)nc32)[C@H](O)[C@@H]1O
